Measured values as given in ChEMBL document CHEMBL1250505, “Synthesis and biological property of some novel 1,3,4-oxadiazoles” (2010).

Experiments:
Assay type in all cases: functional
[1] = system: Bacillus subtilis; assay: Antibacterial activity against Bacillus subtilis at 50 ug/ml after 24 to 48 hrs by cup-plate method; conditions: read-out: IZ
How it was run: (§1)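 Sterile nutrient agar cooled to […] and seeded with 18-24 h sub-cultures, then poured at about 45-50 mL per dish. Wells cut with a 6 mm sterile cork borer and filled with 0.1 mL of each of two test dilutions. Plates incubated inverted at 37 °C for 24–48 h; inhibition zone diameters measured in mm. Streptomycin and procaine penicillin served as standards.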

[2] = system: Mus musculus; assay: Analgesic activity in albino mouse assessed as paw licking latency at 100 mg/kg after 2 hrs by Eddy's hot plate method
How it was run: (§2)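 Albino mice of either sex, fasted 24 h, 6 per group. Compounds given at 100 mg/kg; control group received 2% acacia suspension, standard group pentazocine 35 mg/kg. Hot plate held at 55 ± 1 °C. Reaction time is the time to lick a hind paw or leap off the plate, recorded at 0, 30, 60, 120 and 240 min after dosing.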

[3] = system: Staphylococcus aureus; assay: Antibacterial activity against Staphylococcus aureus at 50 ug/ml after 24 to 48 hrs by cup-plate method; conditions: read-out: IZ; how it was run: as §1
[4] = system: Mus musculus; assay: Analgesic activity in albino mouse assessed as paw licking latency at 100 mg/kg after 4 hrs by Eddy's hot plate method; how it was run: as §2
[5] = system: Pseudomonas aeruginosa; assay: Antibacterial activity against Pseudomonas aeruginosa at 100 ug/ml after 24 to 48 hrs by cup-plate method; conditions: read-out: IZ; how it was run: as §1
[6] = system: Pseudomonas aeruginosa; assay: Antibacterial activity against Pseudomonas aeruginosa at 50 ug/ml after 24 to 48 hrs by cup-plate method; conditions: read-out: IZ; how it was run: as §1
[7] = system: Escherichia coli; assay: Antibacterial activity against Escherichia coli at 100 ug/ml after 24 to 48 hrs by cup-plate method; conditions: read-out: IZ; how it was run: as §1
[8] = system: Staphylococcus aureus; assay: Antibacterial activity against Staphylococcus aureus at 100 ug/ml after 24 to 48 hrs by cup-plate method; conditions: read-out: IZ; how it was run: as §1
[9] = system: Mus musculus; assay: Analgesic activity in albino mouse assessed as paw licking latency at 100 mg/kg after 1 hr by Eddy's hot plate method; how it was run: as §2
[10] = system: Mus musculus; assay: Analgesic activity in albino mouse assessed as paw licking latency at 100 mg/kg after 0.5 hrs by Eddy's hot plate method; how it was run: as §2
[11] = system: Escherichia coli; assay: Antibacterial activity against Escherichia coli at 50 ug/ml after 24 to 48 hrs by cup-plate method; conditions: read-out: IZ; how it was run: as §1
[12] = system: Bacillus subtilis; assay: Antibacterial activity against Bacillus subtilis at 100 ug/ml after 24 to 48 hrs by cup-plate method; conditions: read-out: IZ; how it was run: as §1

Row | SMILES | zone of inhibition at 50 µg/mL [1] [mm] | Time [2] [s] | zone of inhibition at 50 µg/mL [3] [mm] | Time [4] [s] | zone of inhibition at 100 µg/mL [5] [mm] | zone of inhibition at 50 µg/mL [6] [mm] | zone of inhibition at 100 µg/mL [7] [mm] | zone of inhibition at 100 µg/mL [8] [mm] | Time [9] [s] | Time [10] [s] | zone of inhibition at 50 µg/mL [11] [mm] | zone of inhibition at 100 µg/mL [12] [mm]
1 | N#CCCCSc1nnc(-c2cccc(-c3cccc(Cl)c3)c2)o1 | 8 | 5.12 | 10 | 4.71 | 16 | 12 | 17 | 15 | 4.77 | 4.51 | 10 | 16
2 | Fc1ccccc1-c1cccc(-c2n[nH]c(=S)o2)c1 | 12 | 5.38 | 15 | 5.04 | 21 | 18 | 19 | 20 | 5.24 | 4.99 | 15 | 19
3 | COc1ccc(F)cc1-c1cccc(-c2n[nH]c(=S)o2)c1 | 12 | 8.41 | 12 | 6.35 | 19 | 14 | 20 | 17 | 5.74 | 5.22 | 8 | 19
4 | COC(=O)CCCSc1nnc(-c2cccc(-c3cc(F)ccc3OC)c2)o1 | 13 | 6.01 | 10 | 6.01 | 19 | 13 | 18 | 16 | 5.11 | 4.75 | 15 | 18
5 | COc1ccccc1-c1cccc(-c2nnc(SCCCC#N)o2)c1 | 17 | 6.57 | 12 | 5.59 | 20 | 9 | 20 | 18 | 5.4 | 5.25 | 10 | 20
6 | COc1ccccc1-c1cccc(-c2n[nH]c(=S)o2)c1 | 10 | 7.61 | 11 | 6.28 | 18 | 11 | 18 | 18 | 5.84 | 4.94 | 12 | 21
7 | COc1ccc(F)cc1-c1cccc(-c2nnc(SCCCCF)o2)c1 | 10 | 4.72 | 12 | 4.55 | 15 | 7 | 19 | 15 | 4.48 | 4.35 | 12 | 17
8 | COc1ccc(F)cc1-c1cccc(-c2nnc(SCCCC#N)o2)c1 | 7 | 4.99 | 7 | 4.74 | 18 | 15 | 18 | 13 | 4.86 | 4.92 | 10 | 18
9 | COc1ccccc1-c1cccc(-c2nnc(SCCCCF)o2)c1 | 15 | 6.17 | 15 | 6.01 | 15 | 6 | 16 | 21 | 5.01 | 4.9 | 12 | 20
10 | FCCCCSc1nnc(-c2cccc(-c3cccc(Cl)c3)c2)o1 | 15 | 8.35 | 5 | 6.44 | 20 | 15 | 15 | 12 | 5.79 | 5.56 | 12 | 20
11 | S=c1[nH]nc(-c2cccc(-c3cccc(Cl)c3)c2)o1 | 13 | 5.01 | 10 | 5.08 | 14 | 9 | 16 | 11 | 4.84 | 4.71 | 11 | 9
12 | N#CCCCSc1nnc(-c2cccc(-c3ccccc3F)c2)o1 | 12 | 4.92 | 11 | 4.49 | 20 | 16 | 21 | 16 | 4.71 | 4.54 | 17 | 18
13 | COC(=O)CCCSc1nnc(-c2cccc(-c3ccccc3F)c2)o1 | 9 | 4.84 | 15 | 4.49 | 21 | 13 | 16 | 17 | 4.62 | 4.53 | 9 | 16
14 | COC(=O)CCCSc1nnc(-c2cccc(-c3cccc(Cl)c3)c2)o1 | 11 | 6.58 | 10 | 5.59 | 18 | 6 | 19 | 16 | 5.36 | 4.96 | 18 | 18
15 | COC(=O)CCCSc1nnc(-c2cccc(-c3ccccc3OC)c2)o1 | 11 | 6.58 | 9 | 6.21 | 21 | 18 | 16 | 14 | 5.21 | 5.01 | 7 | 15
16 | CN[C@@H]1[C@H](O[C@H]2[C@H](O[C@H]3[C@H](O)[C@@H](O)[C@H](N=C(N)N)[C@@H](O)[C@@H]3N=C(N)N)O[C@@H](C)[C@]2(O)C=O)O[C@@H](CO)[C@H](O)[C@H]1O [STREPTOMYCIN] |  |  |  |  | 25 | 21 | 25 |  |  |  | 21 | 
17 | FCCCCSc1nnc(-c2cccc(-c3ccccc3F)c2)o1 | 20 | 4.87 | 13 | 4.47 | 18 | 17 | 19 | 20 | 4.69 | 4.62 | 13 | 22
